{"source": "ChEMBL document CHEMBL1121825", "about": "“A potent, new, sedative--hypnotic agent: 5,7-dihydro-5,5,7,7-tetramethyl-3-(3-nitrophenyl)furo[3,4-e]-as-triazine 4-oxide” (J Med Chem, 1981)", "test_system": "Mus musculus", "assay": "Ability to reinduce anesthesia in mice as a measure of in vivo sedative-hypnotic activity", "type": "functional", "summary_of_the_method": "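Male Royal Hart mice (20–25 g) were anesthetized with hexobarbital 70.0 mg/kg iv. While they were regaining the righting reflex, compound was given ip. Reinduction was scored as loss of righting reflex for 10 min. ED50 (mg/kg) is the dose reinducing anesthesia in 50% of mice, estimated by probit analysis (Miller–Tainter).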", "data": [{"smiles": "CC1(C)NC(C)(C)c2c1nnc(-c1ccccc1)[n+]2[O-]", "values": [{"measurement": "ED50", "result": 1000, "unit": "mg/kg"}]}, {"smiles": "CC1(C)OC(C)(C)c2nc(-c3ccc(Cl)cn3)nnc21", "values": [{"measurement": "ED50", "result": 66.7, "unit": "mg/kg"}]}, {"smiles": "CC1(C)Cc2nnc(-c3ccccc3)[n+]([O-])c2C(C)(C)O1", "values": [{"measurement": "ED50", "result": 122, "unit": "mg/kg"}]}, {"smiles": "CC1(C)OC(C)(C)c2c1nnc(-c1ccccc1)[n+]2[O-]", "values": [{"measurement": "ED50", "result": 163, "unit": "mg/kg"}]}, {"smiles": "CC1(C)OC(C)(C)c2c1nnc(-c1cccc(Cl)c1)[n+]2[O-]", "values": [{"measurement": "ED50", "result": 500, "unit": "mg/kg"}]}]}
